Reference: ChEMBL document CHEMBL2401731, “Synthesis and pharmacological evaluation of 2-aryloxy/arylamino-5-cyanobenzenesulfonylureas as novel thromboxane A₂ receptor antagonists” (Eur J Med Chem, 2013)
The source made the active and inactive calls. The calls are words filed in the database; no cut-off is given here.

How the values were obtained:
[1] = Antiplatelet activity against human platelets assessed as inhibition of U-46619-induced platelet aggregation at 1 uM after 1 min; type: functional, cell-based
In short: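 Human platelet-rich plasma is taken from donors free of medication for at least 14 days, obtained at 100×g for 10 min, and adjusted to […] with platelet-poor plasma. Platelets incubated with test sample or 0.1% DMSO at 37 °C for 1 min, then U-46619 added to trigger aggregation. Aggregation measured by light transmission. Means ± SD, n ≥ 2.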

Thromboxane A2 receptor [2] = molecular target: T1, Thromboxane A2 receptor (Homo sapiens, UniProt P21731); test: Antagonist activity at human thromboxane A2 receptor alpha over-expressed in HEK293 cells assessed as inhibition of U-46619-induced intracellular calcium mobilization by fluorescence assay; type: functional, cell-based
T1 sequence (P21731 whole entry): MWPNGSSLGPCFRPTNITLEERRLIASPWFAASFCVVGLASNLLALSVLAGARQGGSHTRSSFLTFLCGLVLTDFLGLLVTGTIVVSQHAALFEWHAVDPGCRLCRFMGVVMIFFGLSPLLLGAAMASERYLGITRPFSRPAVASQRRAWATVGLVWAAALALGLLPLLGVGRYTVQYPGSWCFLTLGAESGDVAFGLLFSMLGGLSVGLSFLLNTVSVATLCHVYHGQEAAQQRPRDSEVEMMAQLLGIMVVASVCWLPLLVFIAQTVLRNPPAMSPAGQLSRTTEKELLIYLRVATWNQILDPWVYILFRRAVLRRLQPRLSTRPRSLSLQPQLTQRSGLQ
In short: (§1)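 HEK293 cells stably expressing HA-tagged TPα or TPβ, grown in DMEM/10% FBS. Trypsinized cells washed in Krebs-HEPES buffer, pH 7.4, loaded 1 h with Fluo-4/AM, rinsed, 150,000 cells/well. Compound at 10^-9 to 10^-5 M final, then stimulated with U-46619. Fluorescence read at 538 nm, calibrated to [Ca2+]i with Triton X-100/EGTA. IC50 from concentration-response curves, three independent experiments.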

Thromboxane A2 receptor [3] = molecular target: T1, Thromboxane A2 receptor; test: Antagonist activity at human thromboxane A2 receptor beta over-expressed in HEK293 cells assessed as inhibition of U-46619-induced intracellular calcium mobilization mobilization by fluorescence assay; type: functional, cell-based; in short: as §1
Platelet = test: Antiplatelet activity against human platelets assessed as inhibition of U-46619-induced platelet aggregation at 10 uM after 1 min; type: functional, cell-based
Homo sapiens = organism: Homo sapiens; test: Selectivity index, ratio of IC50 for human thromboxane A2 receptor alpha to IC50 for human thromboxane A2 receptor beta
In short: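 IC50 at TPα divided by IC50 at TPβ. Both IC50s come from U-46619-stimulated Fluo-4 calcium mobilization in HEK293 cells stably expressing each isoform. Mean ± SD of three separate experiments.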

| Compound | IC50 [1] [µM] | IC50 (Thromboxane A2 receptor [2]) [µM] | IC50 (Thromboxane A2 receptor [3]) [µM] | inhibition (Platelet) | Ratio IC50 (Homo sapiens) |
| --- | --- | --- | --- | --- | --- |
| Cc1ccc(Oc2ccc(C#N)cc2S(=O)(=O)NC(=O)NC(C)(C)C)cc1 | 0.649 | 0.75 | 0.68 | Active | – |
| CC(C)NC(=O)NS(=O)(=O)c1cc(C#N)ccc1Oc1ccc(Br)cc1 | – | 9.47 | 9.13 | – | 1 |
| Cc1cccc(Oc2ccc(C#N)cc2S(=O)(=O)NC(=O)NC(C)C)c1 | – | 2.38 | 1.69 | Active | 1.4 |
| Cc1cccc(Nc2ccc(C#N)cc2S(=O)(=O)NC(=O)NC(C)C)c1 | – | 9.5 | 9.11 | Active | 1 |
| Cc1ccccc1Oc1ccc(C#N)cc1S(=O)(=O)NC(=O)NC(C)(C)C | 0.966 | 3.69 | 1.47 | Active | – |
| CCCCCNC(=O)NS(=O)(=O)c1cc(C#N)ccc1Oc1ccccc1C | – | 2.24 | 1.78 | Active | 1.3 |
| Cc1ccccc1Nc1ccc(C#N)cc1S(=O)(=O)NC(=O)NC(C)(C)C | 0.971 | 2.75 | 4.78 | Active | – |
| Cc1cccc(Oc2ccc(C#N)cc2S(=O)(=O)NC(=O)NC(C)(C)C)c1 | 0.705 | 1.05 | 0.69 | Active | – |
| CC(C)(C)NC(=O)NS(=O)(=O)c1cc(C#N)ccc1Oc1ccc(F)cc1 | – | 4.35 | 3.89 | – | 1.2 |
| Cc1ccc(Nc2ccc([N+](=O)[O-])cc2S(=O)(=O)NC(=O)NC(C)(C)C)cc1 | 0.509 | 0.7 | 0.62 | – | 1.1 |
| Cc1cccc(Nc2ccc(C#N)cc2S(=O)(=O)NC(=O)NC(C)(C)C)c1 | 0.726 | 1.59 | 2.2 | Active | 0.7 |
| CCCCCNC(=O)NS(=O)(=O)c1cc(C#N)ccc1Oc1ccc(I)cc1 | – | 9.52 | 9.49 | – | 1 |
| CCCCCNC(=O)NS(=O)(=O)c1cc(C#N)ccc1Oc1cccc(C)c1 | – | 1.33 | 0.68 | Active | 2 |
| CC(C)(C)NC(=O)NS(=O)(=O)c1cc(C#N)ccc1Oc1ccc(I)cc1 | – | 5.52 | 5.54 | – | 0.9 |
| Cc1ccc(Nc2ccc(C#N)cc2S(=O)(=O)NC(=O)NC(C)C)cc1 | – | 4.11 | 4.22 | Active | 0.9 |
| CCCCCNC(=O)NS(=O)(=O)c1cc(C#N)ccc1Oc1ccc(C)cc1 | – | 0.9 | 0.63 | Active | 1.4 |
| CCCCCNC(=O)NS(=O)(=O)c1cc(C#N)ccc1Nc1ccc(F)cc1 | – | 6.78 | 6.45 | – | 1.05 |

| Compound | IC50 [1] [µM] | IC50 (Thromboxane A2 receptor [2]) [µM] | IC50 (Thromboxane A2 receptor [3]) [µM] | inhibition (Platelet) | Ratio IC50 (Homo sapiens) |
| --- | --- | --- | --- | --- | --- |
| Cc1ccccc1Nc1ccc(C#N)cc1S(=O)(=O)NC(=O)NC(C)C | – | 7.24 | 10.1 | Active | 0.7 |
| CCCCCNC(=O)NS(=O)(=O)c1cc(C#N)ccc1Oc1ccc(F)cc1 | – | 9.43 | 9.53 | – | 0.9 |
| Cc1ccc(Oc2ccc(C#N)cc2S(=O)(=O)NC(=O)NC(C)C)cc1 | – | 3.05 | 1.35 | Active | 2.3 |
| CC(C)(C)NC(=O)NS(=O)(=O)c1cc(C#N)ccc1Oc1ccc(Cl)cc1 | – | 5.64 | 5.27 | – | 1.1 |
| CCCCCNC(=O)NS(=O)(=O)c1cc(C#N)ccc1Nc1cccc(C)c1 | – | 2.95 | 2.33 | Active | 1.3 |
| CC(C)NC(=O)NS(=O)(=O)c1cc(C#N)ccc1Nc1ccc(F)cc1 | – | 8.17 | 7.83 | – | 1.04 |
| CC(C)NC(=O)NS(=O)(=O)c1cc(C#N)ccc1Oc1ccc(I)cc1 | – | 9.52 | 9.49 | – | 1 |
| CCCCCNC(=O)NS(=O)(=O)c1cc(C#N)ccc1Oc1ccc(Cl)cc1 | – | 8.64 | 8.72 | – | 0.9 |
| CC(C)NC(=O)NS(=O)(=O)c1cc(C#N)ccc1Oc1ccc(Cl)cc1 | – | 9.46 | 8.49 | – | 1.1 |
| Cc1ccc(Nc2ccc(C#N)cc2S(=O)(=O)NC(=O)NC(C)(C)C)cc1 | 0.504 | 0.85 | 1.04 | Active | – |
| CC(C)NC(=O)NS(=O)(=O)c1cc(C#N)ccc1Oc1ccc(F)cc1 | – | 9.62 | 9.3 | – | 1 |
| Cc1ccccc1Oc1ccc(C#N)cc1S(=O)(=O)NC(=O)NC(C)C | – | 8.68 | 6.13 | Active | 1.4 |
| CCCCCNC(=O)NS(=O)(=O)c1cc(C#N)ccc1Nc1ccccc1C | – | 3.19 | 7.85 | Active | 0.4 |
| CC(C)(C)NC(=O)NS(=O)(=O)c1cc(C#N)ccc1Nc1ccc(F)cc1 | – | 4.64 | 4.91 | – | 0.95 |
| CCCCCNC(=O)NS(=O)(=O)c1cc(C#N)ccc1Nc1ccc(C)cc1 | – | 1.04 | 2.06 | Active | 0.5 |
| CCCCCNC(=O)NS(=O)(=O)c1cc(C#N)ccc1Oc1ccc(Br)cc1 | – | 8.52 | 9.54 | – | 0.9 |
| CC(C)(C)NC(=O)NS(=O)(=O)c1cc(C#N)ccc1Oc1ccc(Br)cc1 | – | 5.88 | 5.31 | – | 1.1 |
